From ChEMBL document CHEMBL2046299, “Construction and functionalization of fused pyridine ring leading to novel compounds as potential antitubercular agents” (Bioorg Med Chem Lett, 2012)
Values after ≈ are worked out from the molar mass of the structure shown.

tested on: Mycobacterium tuberculosis; test: Antitubercular activity against Mycobacterium tuberculosis H37Rv ATCC 27294 assessed as minimum concentration required to inhibit 90% growth after 1 week by fluorescence-based microplate Alamar Blue assay; assay type: functional; conditions: H37Rv ATCC 27294, 168 h
Outline: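 M. tuberculosis H37Rv, MABA with fluorescence read-out. MIC taken as the lowest concentration cutting fluorescence by 90% relative to bacteria-only controls. Rifampicin, isoniazid and moxifloxacin served as reference compounds.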

SMILES	MIC90 [µg/mL]
CCOC(=O)c1cc(Cl)[n+]([O-])c2ccc(C)cc12	4.33 (≈ 16.3 µM)
CCOC(=O)c1cc(Cl)[n+]([O-])c2ccccc12	9.2 (≈ 36.6 µM)
CCOC(=O)c1cc(Cl)[n+]([O-])c2ccc(F)cc12	10.9 (≈ 40.4 µM)
O=C(O)c1cc(O)n(O)c(=O)c1	> 100
Cc1cc(C(=O)O)cc(=O)[nH]1	> 50
O=C(O)c1cc(=O)[nH]c2c1CCC2	> 50
O=C(O)c1cc(=O)[nH]c2c1CCCC2	> 50
O=C(O)c1cc(=O)[nH]c2c1CCCCCC2	> 50
COC(=O)c1cc(C)[n+]([O-])c(Cl)c1	> 100
COC(=O)c1cc(Cl)[n+]([O-])c2c1CCC2	> 100
COC(=O)c1cc(Cl)[n+]([O-])c2c1CCCC2	> 100
COC(=O)c1cc(Cl)[n+]([O-])c2c1CCCCCC2	> 50
COC(=O)c1cc(C)n(O)c(=O)c1	> 100
CCOc1cc(C(=O)O)c2c([n+]1[O-])CCC2	> 100
CCOc1cc(C(=O)O)c2c([n+]1[O-])CCCC2	> 100
Cc1cc(C(=O)O)cc(=O)n1O	> 50
O=C(O)c1cc(=O)n(O)c2c1CCC2	> 100
O=C(O)c1cc(=O)n(O)c2c1CCCC2	> 100
CCOc1cc(C(=O)O)cc(OCC)[n+]1[O-]	> 100
O=C(O)c1cc(O)nc2ccccc12	> 50
Cc1ccc2[nH]c(=O)cc(C(=O)O)c2c1	> 50
O=C(O)c1cc(=O)[nH]c2ccc(F)cc12	> 50
O=C(O)c1cc(=O)[nH]c2ccc([N+](=O)[O-])cc12	> 50

SMILES	MIC90 [µg/mL]
O=C(O)c1cc(=O)n(O)c2ccccc12	> 100
Cc1ccc2c(c1)c(C(=O)O)cc(=O)n2O	> 100
O=C(O)c1cc(=O)n(O)c2ccc(F)cc12	> 100
Cc1cc(C(=O)O)cc(Cl)[n+]1[O-]	> 100
O=C(O)c1cc(Cl)[n+]([O-])c2c1CCC2	> 50
O=C(O)c1cc(Cl)[n+]([O-])c2c1CCCC2	> 100
O=C(O)c1cc(Cl)[n+]([O-])c2c1CCCCCC2	> 100
O=C(O)c1cc(Cl)[n+]([O-])c2ccccc12	> 100
Cc1ccc2c(c1)c(C(=O)O)cc(Cl)[n+]2[O-]	> 100
O=C(O)c1cc(Cl)[n+]([O-])c2ccc(F)cc12	> 100
NNC(=O)c1cc(=O)[nH]c2c1CCCC2	> 100
NNC(=O)c1cc(=O)[nH]c2c1CCC2	> 100
NNC(=O)c1cc(=O)[nH]c2ccccc12	> 100
Cc1ccc2[nH]c(=O)cc(C(=O)NN)c2c1	> 100
NNC(=O)c1cc(=O)[nH]c2ccc(F)cc12	> 100
NNC(=O)c1cc(=O)[nH]c2ccc([N+](=O)[O-])cc12	> 100
CCCn1c(=O)[nH]c(=O)c2c(C(=O)O)cc(=O)[nH]c21	> 100
CCCn1c(=O)[nH]c(=O)c2c(C(=O)O)cc(Cl)nc21	91.7 (≈ 323 µM)
O=C(O)c1cc(O)nc(O)c1 [CITRAZINIC ACID]	> 50
NNC(=O)c1ccncc1 [ISONIAZID]	0.33 (≈ 2.41 µM)
COc1c(N2C[C@@H]3CCCN[C@@H]3C2)c(F)cc2c(=O)c(C(=O)O)cn(C3CC3)c12 [MOXIFLOXACIN]	0.39 (≈ 0.972 µM)
CO[C@H]1/C=C/O[C@@]2(C)Oc3c(C)c(O)c4c(O)c(c(/C=N/N5CCN(C)CC5)c(O)c4c3C2=O)NC(=O)/C(C)=C\C=C\[C@H](C)[C@H](O)[C@@H](C)[C@@H](O)[C@@H](C)[C@H](OC(C)=O)[C@@H]1C [RIFAMPIN]	0.05 (≈ 0.0608 µM)

tested on: Mycobacterium tuberculosis; test: Antitubercular activity against non-replicating Mycobacterium tuberculosis assessed as minimum concentration required to inhibit 90% growth after 10 days under anaerobic condition by luciferase-based low-oxygen recovery assay; assay type: functional; conditions: not given
Outline: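 Non-replicating M. tuberculosis, low-oxygen recovery assay with luciferase read-out, run on compounds selected from the MABA screen. MIC taken as the lowest concentration inhibiting recovery of luciferase signal by ≥90% relative to bacteria-only controls. Rifampicin, isoniazid and moxifloxacin served as references.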

SMILES	inhibition (INH) [%]
NNC(=O)c1ccncc1 [ISONIAZID]	84

same assay, conditions: Mycobacterium tuberculosis, 240 h

SMILES	MIC90 [µg/mL]
CCOC(=O)c1cc(Cl)[n+]([O-])c2ccc(C)cc12	3.65 (≈ 13.7 µM)
CCOC(=O)c1cc(Cl)[n+]([O-])c2ccccc12	7.3 (≈ 29 µM)
CCOC(=O)c1cc(Cl)[n+]([O-])c2ccc(F)cc12	13.1 (≈ 48.6 µM)
NNC(=O)c1ccncc1 [ISONIAZID]	> 128
COc1c(N2C[C@@H]3CCCN[C@@H]3C2)c(F)cc2c(=O)c(C(=O)O)cn(C3CC3)c12 [MOXIFLOXACIN]	15.9 (≈ 39.7 µM)

tested on: not listed separately; test: (§1) Cytotoxicity against african green monkey Vero cells after 72 hrs by MTS assay; assay type: cell-based, Chlorocebus sabaeus; conditions: chlorocebus sabaeus, Vero cells; read-out: INH

SMILES	cytotoxicity at 72 h [%]
CCOC(=O)c1cc(Cl)[n+]([O-])c2ccc(C)cc12	96

tested on: Vero; test: as §1; assay type: cell-based, Chlorocebus sabaeus; conditions: Chlorocebus sabaeus, Vero, 72 h

SMILES	IC50 [µg/mL]
CCOC(=O)c1cc(Cl)[n+]([O-])c2ccc(C)cc12	< 8
